Values after ≈ are worked out from the molar mass of the structure shown.
Tests used:
[1] = tested on: Vesicular stomatitis virus; test: Antiviral activity against vesicular stomatitis virus infected HEF cell lines.; format: functional
Summary of the method: (§1)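 Human embryonic fibroblasts, from embryonic lung or embryonic skin-muscle, infected with the virus. Endpoint is the minimum inhibitory concentration that reduces virus-induced cytopathicity by 50%. Values are averages of at least two separate experiments.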

Coxsackievirus B4 [2] = test: Antiviral activity against Coxsackie B4 virus infected HeLa cell lines.; format: functional; conditions: Enterovirus B
Summary of the method: (§2)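 Vero (African green monkey kidney), HeLa (human epithelial) or HEL (human embryonic lung) cell monolayers infected with the virus. Readout is the minimum inhibitory concentration that reduces virus-induced cytopathicity by 50%. Values are averages of at least two separate experiments.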

Semliki Forest virus = test: Antiviral activity against Semliki forest virus infected Vero cell lines.; format: functional; summary of the method: as §2
CCRF-CEM = test: Cytotoxicity against CEM cell lines.; format: functional; conditions: Homo sapiens
Human alphaherpesvirus 1 [3] = test: Antiviral activity against TK-HSV-1 virus infected HEF cell lines.; format: functional; summary of the method: as §1
Human respirovirus 3 = test: Antiviral activity against parainfluenza 3 virus infected Vero cell lines.; format: functional; summary of the method: as §2
Vaccinia virus = test: Antiviral activity against vaccinia virus infected HEF cell lines.; format: functional; conditions: Orthopoxvirus vaccinia; summary of the method: as §1
[4] = tested on: Vesicular stomatitis virus; test: Antiviral activity against vesicular stomatitis virus infected HeLa cell lines.; format: functional; summary of the method: as §2
MDCK [5] = test: Antiviral activity tested against influenza A,H1N1 virus infected MDCK cell lines.; format: functional; conditions: Canis lupus familiaris
Human alphaherpesvirus 3 [6] = test: Antiviral activity against TK-VZV virus infected HEL cell lines.; format: functional; summary of the method: as §2
HeLa = test: Effects on cell morphology of HeLa cell lines.; format: functional; conditions: Homo sapiens
Summary of the method: (§3)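 HeLa (human epithelial) or Vero (African green monkey kidney) cells were examined under the microscope for changes in normal morphology. The value is the minimum concentration causing a detectable alteration, averaged from at least two separate experiments.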

[7] = tested on: Human immunodeficiency virus 1; test: Antiviral activity against HIV-1 virus infected CEM cell lines.; format: functional, CCRF-CEM
Enterovirus C = test: Antiviral activity against polio 1 virus infected HeLa cell lines.; format: functional; summary of the method: as §2
MDCK [8] = test: Antiviral activity of compound was tested against morphology virus infec+ted MDCK cell lines.; format: functional; conditions: Canis lupus familiaris
Human alphaherpesvirus 1 [9] = test: Antiviral activity against HSV-1 virus infected HEF cell lines.; format: functional; summary of the method: as §1
HEF = test: Effects on cell morphology of HEF cell lines.; format: functional; conditions: Homo sapiens
Summary of the method: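 Human embryonic skin-muscle fibroblasts were examined under the microscope for changes in normal cell morphology. The value is the minimum concentration causing a microscopically detectable alteration, averaged from at least two separate experiments.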

Human alphaherpesvirus 2 = test: Antiviral activity against HSV-2 virus infected HEF cell lines.; format: functional; summary of the method: as §1
[10] = Antiviral activity against influenza A,H2N2 virus infected MDCK cell lines.; format: functional
[11] = Antiviral activity against influenza A,H3N2 virus infected MDCK cell lines.; format: functional
Coxsackievirus B4 [12] = test: Antiviral activity against Coxsackie B4 virus infected vero cell lines.; format: functional; conditions: Enterovirus B; summary of the method: as §2
HEL = test: Inhibition of HEL cell proliferation.; format: functional; conditions: Homo sapiens
Summary of the method: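 Human embryonic lung fibroblasts were used for the proliferation assay. The value is the concentration that reduces cell proliferation by 50%, averaged from at least two separate experiments.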

Vero = test: Effects on cell morphology of Vero cell lines.; format: functional; conditions: Chlorocebus sabaeus; summary of the method: as §3
Influenza B virus = test: Antiviral activity against influenza B virus infected MDCK cell lines.; format: functional
Sindbis virus = test: Antiviral activity against sindbis virus infected Vero cell lines.; format: functional; summary of the method: as §2
Human alphaherpesvirus 3 [13] = test: Antiviral activity against TK+VZV virus infected HEL cell lines.; format: functional; summary of the method: as §2
[14] = tested on: Mammalian orthoreovirus 1; test: Antiviral activity against Reo 1 virus infected vero cell lines.; format: functional; summary of the method: as §2
[15] = tested on: Human immunodeficiency virus 2; test: Antiviral activity against HIV-2 virus infected CEM cell lines.; format: functional, CCRF-CEM
Human betaherpesvirus 5 = test: Antiviral activity against HCMV virus infected HEL cell lines.; format: functional; summary of the method: as §2

Row | SMILES | MIC50 [1] [µg/mL] | MIC50 (Coxsackievirus B4 [2]) [µg/mL] | MIC50 (Semliki Forest virus) [µg/mL] | MIC50 (CCRF-CEM) [µg/mL] | MIC50 (Human alphaherpesvirus 1 [3]) [µg/mL] | MIC50 (Human respirovirus 3) [µg/mL] | MIC50 (Vaccinia virus) [µg/mL] | MIC50 [4] [µg/mL] | MIC50 (MDCK [5]) [µg/mL] | MIC50 (Human alphaherpesvirus 3 [6]) [µg/mL] | MIC50 (HeLa) [µg/mL] | MIC50 [7] [µg/mL] | MIC50 (Enterovirus C) [µg/mL] | MIC50 (MDCK [8]) [µg/mL] | MIC50 (Human alphaherpesvirus 1 [9]) [µg/mL] | MIC50 (HEF) [µg/mL] | MIC50 (Human alphaherpesvirus 2) [µg/mL] | MIC50 [10] [µg/mL] | MIC50 [11] [µg/mL] | MIC50 (Coxsackievirus B4 [12]) [µg/mL] | further results
1 | C1CCC2(CC1)CCCN2CC12CC3CC(CC(C3)C1)C2 | > 40 | > 100 | > 100 | 33 (≈ 115 µM) | > 40 | > 100 | > 40 | 100 (≈ 348 µM) | > 150 | 20 (≈ 69.6 µM) | 200 (≈ 696 µM) | > 20 | > 100 | > 250 | > 40 | 100 (≈ 348 µM) | > 40 | > 100 | > 100 | > 100 | MIC50 (HEL): > 50 µg/mL; MIC50 (Vero): > 200 µg/mL; MIC50 (Influenza B virus): > 100 µg/mL; MIC50 (Sindbis virus): > 100 µg/mL; MIC50 (Human alphaherpesvirus 3 [13]): 30 µg/mL (≈ 104 µM); MIC50 [14]: > 100 µg/mL; MIC50 [15]: > 20 µg/mL; MIC50 (Human betaherpesvirus 5): > 50 µg/mL
2 | CN(C)C1(C23CC4CC(CC(C4)C2)C3)CCCC1 | > 40 | > 100 | > 400 | 70 (≈ 283 µM) | > 40 | > 400 | > 40 | > 100 | > 80 | 30 (≈ 121 µM) | 200 (≈ 808 µM) | > 40 | > 100 | > 250 | > 40 | 100 (≈ 404 µM) | > 40 | 19.7 (≈ 79.6 µM) | > 100 | > 400 | MIC50 (HEL): 50 µg/mL (≈ 202 µM); MIC50 (Vero): > 400 µg/mL; MIC50 (Influenza B virus): > 100 µg/mL; MIC50 (Sindbis virus): > 400 µg/mL; MIC50 (Human alphaherpesvirus 3 [13]): 30 µg/mL (≈ 121 µM); MIC50 [14]: > 400 µg/mL; MIC50 [15]: > 40 µg/mL; MIC50 (Human betaherpesvirus 5): 40 µg/mL (≈ 162 µM)
3 | CNC1(C23CC4CC(CC(C4)C2)C3)CCCC1 | > 10 | > 40 | > 100 | 49 (≈ 210 µM) | > 10 | > 100 | > 10 | > 40 | 59 (≈ 253 µM) | > 20 | > 100 | > 8 | > 40 | > 250 | > 10 | 40 (≈ 171 µM) | > 10 | 9 (≈ 38.6 µM) | > 60 | > 100 | MIC50 (HEL): > 50 µg/mL; MIC50 (Vero): > 400 µg/mL; MIC50 (Influenza B virus): > 80 µg/mL; MIC50 (Sindbis virus): > 100 µg/mL; MIC50 (Human alphaherpesvirus 3 [13]): > 20 µg/mL; MIC50 [14]: > 100 µg/mL; MIC50 [15]: > 8 µg/mL; MIC50 (Human betaherpesvirus 5): > 20 µg/mL
4 | CCCCN1CCCC1C12CC3CC(CC(C3)C1)C2 (stereo unspecified) | > 40 | > 100 | > 100 | 74 (≈ 283 µM) | > 40 | > 100 | > 40 | > 100 | 4 (≈ 15.3 µM) | > 20 | 200 (≈ 765 µM) | > 40 | > 100 | 250 (≈ 956 µM) | > 40 | 100 (≈ 382 µM) | > 40 | 44.5 (≈ 170 µM) | > 100 | > 100 | MIC50 (HEL): > 50 µg/mL; MIC50 (Vero): > 200 µg/mL; MIC50 (Influenza B virus): > 80 µg/mL; MIC50 (Sindbis virus): > 100 µg/mL; MIC50 (Human alphaherpesvirus 3 [13]): > 50 µg/mL; MIC50 [14]: > 100 µg/mL; MIC50 [15]: > 40 µg/mL; MIC50 (Human betaherpesvirus 5): > 50 µg/mL
5 | CN1CCCCC12C1CC3CC(C1)CC2C3 (stereo unspecified) | > 200 | > 400 | > 400 | > 200 | > 200 | > 400 | > 200 | > 400 | 6.2 (≈ 28.3 µM) | > 50 | > 400 | 115 (≈ 524 µM) | > 400 | > 250 | > 200 | 100 (≈ 456 µM) | > 200 | 0.58 (≈ 2.64 µM) | 45 (≈ 205 µM) | > 400 | MIC50 (HEL): > 50 µg/mL; MIC50 (Vero): > 400 µg/mL; MIC50 (Influenza B virus): 60 µg/mL (≈ 274 µM); MIC50 (Sindbis virus): > 400 µg/mL; MIC50 (Human alphaherpesvirus 3 [13]): > 50 µg/mL; MIC50 [14]: > 400 µg/mL; MIC50 [15]: > 200 µg/mL; MIC50 (Human betaherpesvirus 5): > 50 µg/mL
6 | C1CCC2(C1)CCCN2CC12CC3CC(CC(C3)C1)C2 | > 100 | > 100 | > 100 | 59 (≈ 216 µM) | > 40 | > 100 | > 40 | > 100 | > 150 | 20 (≈ 73.1 µM) | 200 (≈ 731 µM) | > 40 | > 100 | > 250 | > 40 | 100 (≈ 366 µM) | > 40 | > 60 | > 47 | > 100 | MIC50 (HEL): > 50 µg/mL; MIC50 (Vero): > 400 µg/mL; MIC50 (Influenza B virus): > 100 µg/mL; MIC50 (Sindbis virus): > 100 µg/mL; MIC50 (Human alphaherpesvirus 3 [13]): 32 µg/mL (≈ 117 µM); MIC50 [14]: > 100 µg/mL; MIC50 [15]: > 40 µg/mL; MIC50 (Human betaherpesvirus 5): > 50 µg/mL
7 | CCN1CCCC1C12CC3CC(CC(C3)C1)C2 (stereo unspecified) | > 100 | > 400 | > 400 | 115 (≈ 493 µM) | > 100 | > 400 | > 100 | > 400 | > 34 | > 50 | > 400 | > 40 | > 400 | 250 (≈ 1070 µM) | > 100 | 200 (≈ 857 µM) | > 100 | > 14 | 58 (≈ 249 µM) | > 400 | MIC50 (HEL): > 50 µg/mL; MIC50 (Vero): > 400 µg/mL; MIC50 (Influenza B virus): 60 µg/mL (≈ 257 µM); MIC50 (Sindbis virus): > 400 µg/mL; MIC50 (Human alphaherpesvirus 3 [13]): > 50 µg/mL; MIC50 [14]: > 400 µg/mL; MIC50 [15]: > 40 µg/mL; MIC50 (Human betaherpesvirus 5): > 50 µg/mL

From ChEMBL document CHEMBL1129609, “Synthesis and antiviral activity evaluation of some new aminoadamantane derivatives. 2” (1996)
